Assay results: ChEMBL document CHEMBL1140443, “Inhibitors of apoptosis in lymphocytes: synthesis and biological evaluation of compounds related to pifithrin-alpha” (J Med Chem, 2005)

Tests used:
[1] = species on record: Mus musculus; test: Average percent survival of C57Bl/6 mice thymocytes from Dexamethasone (5 uM) induced apoptosis at 10 uM
[2] = species on record: Mus musculus; test: Concentration required to inhibit dexamethasone-induced death of mice thymocytes; type: functional, organism-based
Outline: (§1)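 Thymocytes from young C57Bl/6 mice, cultured at 37 °C in 5% CO2 in RPMI 1640 with 10% FBS and penicillin/streptomycin, plated at 10⁷ cells/mL. Cells were preincubated 30 min with graded compound concentrations (DMSO stock), then given 5 μM dexamethasone for 6 h. Cells were stained 30 min with 40 nM DiOC6 and 5 μg/mL PI and read by flow cytometry; DiOC6-high/PI-low cells were scored viable. EC50 was taken from a nonlinear one-site fit, with its 95% confidence interval.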

[3] = Concentration for 95% confidence interval (CI) in dexamethasone-induced mice thymocytes; range 8.49-12.32 uM; type: functional, Mus musculus
Outline: as §1

[4] = Concentration for 95% confidence interval (CI) in dexamethasone-induced mice thymocytes; range 0.95-1.57 uM; type: functional, Mus musculus
Outline: as §1

[5] = Concentration for 95% confidence interval (CI) in dexamethasone-induced mice thymocytes; range 1.45-2.80 uM; type: functional, Mus musculus
Outline: as §1

[6] = Concentration for 95% confidence interval (CI) in dexamethasone-induced mice thymocytes; range 0.11-1.08 uM; type: functional, Mus musculus
Outline: as §1

[7] = Concentration for 95% confidence interval (CI) in dexamethasone-induced mice thymocytes; range 4.64-7.91 uM; type: functional, Mus musculus
Outline: as §1

[8] = Concentration for 95% confidence interval (CI) in dexamethasone-induced mice thymocytes; range 3.86-13.70 uM; type: functional, Mus musculus
Outline: as §1

[9] = Concentration for 95% confidence interval (CI) in dexamethasone-induced mice thymocytes; range 1.51-2.24 uM; type: functional, Mus musculus
Outline: as §1

[10] = Concentration for 95% confidence interval (CI) in dexamethasone-induced mice thymocytes; range 3.45-4.69 uM; type: functional, Mus musculus
Outline: as §1

[11] = Concentration for 95% confidence interval (CI) in dexamethasone-induced mice thymocytes; range 2.78-5.16 uM; type: functional, Mus musculus
Outline: as §1

[12] = Concentration for 95% confidence interval (CI) in dexamethasone-induced mice thymocytes; range 3.26-8.82 uM; type: functional, Mus musculus
Outline: as §1

[13] = Concentration for 95% confidence interval (CI) in dexamethasone-induced mice thymocytes; range 2.95-5.88 uM; type: functional, Mus musculus
Outline: as §1

[14] = Concentration for 95% confidence interval (CI) in dexamethasone-induced mice thymocytes; range 6.02-8.76 uM; type: functional, Mus musculus
Outline: as §1

[15] = Concentration for 95% confidence interval (CI) in dexamethasone-induced mice thymocytes; range 2.78-34.83 uM; type: functional, Mus musculus
Outline: as §1

[16] = Concentration for 95% confidence interval (CI) in dexamethasone-induced mice thymocytes; range 2.86-6.89 uM; type: functional, Mus musculus
Outline: as §1

[17] = Concentration for 95% confidence interval (CI) in dexamethasone-induced mice thymocytes; range 4.08-13.75 uM; type: functional, Mus musculus
Outline: as §1

[18] = Concentration for 95% confidence interval (CI) in dexamethasone-induced mice thymocytes; range 3.95-5.75 uM; type: functional, Mus musculus
Outline: as §1

[19] = Concentration for 95% confidence interval (CI) in dexamethasone-induced mice thymocytes; range 0.94-1.82 uM; type: functional, Mus musculus
Outline: as §1

[20] = Concentration for 95% confidence interval (CI) in dexamethasone-induced mice thymocytes; range 4.08-8.01 uM; type: functional, Mus musculus
Outline: as §1

[21] = Concentration for 95% confidence interval (CI) in dexamethasone-induced mice thymocytes; range 1.76-2.98 uM; type: functional, Mus musculus
Outline: as §1

[22] = Concentration for 95% confidence interval (CI) in dexamethasone-induced mice thymocytes; range 3.07-5.28 uM; type: functional, Mus musculus
Outline: as §1

[23] = Concentration for 95% confidence interval (CI) in dexamethasone-induced mice thymocytes; range 4.61-7.00 uM; type: functional, Mus musculus
Outline: as §1

| Compound | Survival [1] [%] | EC50 [2] [µM] | also measured |
| --- | --- | --- | --- |
| Brc1ccc(-c2cn3c(n2)sc2ccccc23)cc1 | 22 | – | – |
| c1ccc(-c2cn3c(n2)sc2ccccc23)cc1 | 73 | 10.2 | CI [3]: 12.32 µM |
| Cc1ccc(-c2cn3c(n2)sc2ccccc23)cc1 | 73 | 1.22 | CI [4]: 1.57 µM |
| O=[N+]([O-])c1ccc(-c2cn3c4c(sc3n2)CCCC4)cc1 | 11 | – | – |
| Cc1ccc(-c2cn3c4c(sc3n2)CCCC4)cc1 | 54 | 2.01 | CI [5]: 2.8 µM |
| Fc1cccc(-c2cn3c4c(sc3n2)CCCC4)c1 | 34 | – | – |
| Clc1ccc(-c2cn3c4c(sc3n2)CCCC4)cc1 | 35 | – | – |
| c1ccc2c(c1)sc1nc(-c3ccc(N4CCCC4)cc3)cn12 | 78 | 0.35 | CI [6]: 1.08 µM |
| [N-]=[N+]=Nc1ccc(-c2cn3c4c(sc3n2)CCCC4)cc1 | 50 | – | – |
| Cc1ccc(C(=O)CSc2nc3ccccc3s2)cc1 | 16 | – | – |
| Cc1ccc(-c2cn3c(n2)nc(Cl)c2ccccc23)cc1 | 46 | – | – |
| COc1ccc(-c2cn3c4c(sc3n2)CCCC4)cc1 | 28 | – | – |
| Cc1ccc(C(=O)Cn2c(=N)sc3ccccc32)cc1 | 21 | > 10 | – |
| N=c1sc2c(n1CC(=O)c1ccccc1)CCCC2 | 59 | 6.06 | CI [7]: 7.91 µM |
| FC(F)(F)c1ccc(-c2cn3c4c(sc3n2)CCCC4)cc1 | 27 | – | – |
| Cc1ccc(-c2cn3c(n2)nc(O)c2ccccc23)cc1 | 28 | – | – |
| N=c1sc2c(n1CC(=O)c1ccc(Cl)c(Cl)c1)CCCC2 | 57 | 7.28 | CI [8]: 13.7 µM |
| Cc1ccc(-c2cn3c(n2)sc2cc(Br)ccc23)cc1 | 39 | – | – |
| N=c1sc2ccccc2n1CC(=O)c1ccc(C2CCCC2)cc1 | 33 | – | – |
| CC(=O)N1C(c2ccc(C)cc2)N=C2c3ccccc3N=CN21 (stereo unspecified) | 23 | – | – |
| CCN(CC)c1ccc(C(=O)Cn2c3c(sc2=N)CCCC3)cc1 | 70 | 1.84 | CI [9]: 2.24 µM |

| Compound | Survival [1] [%] | EC50 [2] [µM] | also measured |
| --- | --- | --- | --- |
| N=c1sc2ccccc2n1CC(=O)c1ccccc1 | 20 | – | – |
| Cc1ccc(-c2nc3sc4ccccc4n3c2Br)cc1 | 24 | – | – |
| c1ccc2cc(-c3ccc(-c4cn5c(n4)sc4ccccc45)cc3)ccc2c1 | 75 | 4.02 | CI [10]: 4.69 µM |
| Cc1ccc(C(=O)CSc2nc3ccccc3[nH]2)cc1 | 15 | – | – |
| Cc1ccc(-c2csc3nc4ccccc4n23)cc1 | 48 | – | – |
| C#CCn1c(=N)sc2ccccc21 | 23 | – | – |
| Cc1ccc(C(=O)Cn2c(=O)sc3ccccc32)cc1 | 30 | – | – |
| Cc1ccc(-c2nc3c4ccccc4ncn3n2)cc1 | 17 | – | – |
| Cc1ccc(S(=O)(=O)Nc2nc3ccccc3s2)cc1 | 26 | – | – |
| c1ccc(-c2ccc(-c3cn4c5c(sc4n3)CCCC5)cc2)cc1 | 75 | 3.79 | CI [11]: 5.16 µM |
| Fc1ccc(-c2cn3c4c(sc3n2)CCCC4)cc1F | 44 | – | – |
| O=C(Oc1ccc(-c2cn3c4c(sc3n2)CCCC4)cc1)c1ccccc1 | 23 | – | – |
| Cc1ccc(-c2cn3cnc4ccccc4c3n2)cc1 | 26 | – | – |
| Cc1ccc(-c2nc3sc4c(n3c2Br)CCCC4)cc1 | 27 | – | – |
| N=c1sc2ccccc2n1CC(=O)c1ccc(-c2ccc3ccccc3c2)cc1 | 62 | > 10 | – |
| Cc1ccc(C(=O)CNc2ncnc3ccccc23)cc1 | 32 | – | – |
| c1ccc2c(c1)sc1nc(-c3ccc(C4CCCC4)cc3)cn12 | 36 | – | – |
| N=c1sc2c(n1CC(=O)c1ccc(F)cc1)CCCC2 | 48 | – | – |
| Clc1ccc(-c2cn3c4c(sc3n2)CCCC4)cc1Cl | 36 | – | – |
| N=c1sc2c(n1CC(=O)c1ccc([N+](=O)[O-])cc1)CCCC2 | 21 | – | – |
| Cc1ccc(/C=N/Nc2ncnc3ccccc23)cc1 | 23 | – | – |

| Compound | Survival [1] [%] | EC50 [2] [µM] | also measured |
| --- | --- | --- | --- |
| N=c1sc2c(n1CC(=O)c1ccc(OC(=O)c3ccccc3)cc1)CCCC2 | 17 | – | – |
| Cc1ccc(C(=O)Cn2c(=O)oc(=O)c3ccccc32)cc1 | 28 | – | – |
| N=c1sc2c(n1CC(=O)c1ccc(Cl)cc1)CCCC2 | 59 | 5.37 | CI [12]: 8.82 µM |
| Cc1ccc(-c2cn3c(n2)sc2cc(O)ccc23)cc1 | 19 | – | – |
| N#Cc1ccc(-c2cn3c4c(sc3n2)CCCC4)cc1 | 21 | – | – |
| Cc1cn2c(n1)sc1ccccc12 | 22 | – | – |
| N#Cc1ccc(C(=O)Cn2c3c(sc2=N)CCCC3)cc1 | 40 | – | – |
| Nc1ccc(-c2cn3c4c(sc3n2)CCCC4)cc1 | 18 | – | – |
| COc1ccc(C(=O)Cn2c3c(sc2=N)CCCC3)cc1 | 66 | 7.54 | – |
| Cc1ccc(C(=O)Cn2c3c(sc2=N)CCCC3)cc1 | 72 | 4.16 | CI [13]: 5.88 µM |
| Cc1ccc(-c2cn3ccsc3n2)cc1 | 27 | – | – |
| N=c1sc2ccccc2n1CC(=O)c1ccc(-c2ccccc2)cc1 | 66 | 7.26 | CI [14]: 8.76 µM |
| N=c1sc2ccccc2n1CC(=O)c1ccc(N2CCCC2)cc1 | 64 | 9.84 | CI [15]: 34.83 µM |
| Cc1ccc(C(=O)Cn2/c(=N/S(=O)(=O)c3ccccc3)sc3ccccc32)cc1 | 48 | – | – |
| c1ccc(-c2cn3c4c(sc3n2)CCCC4)cc1 | 19 | – | – |
| Clc1ccccc1-c1cn2c3c(sc2n1)CCCC3 | 37 | – | – |
| N=c1sc2c(n1CC(=O)c1cccc(F)c1)CCCC2 | 54 | 9.69 | – |
| COc1ccc2c(c1)sc1nc(-c3ccc(C)cc3)cn12 | 68 | 4.44 | CI [16]: 6.89 µM |
| Brc1ccc(-c2cn3c4c(sc3n2)CCCC4)cc1 | 35 | – | – |
| c1ccc(-c2ccc(-c3cn4c(n3)sc3ccccc34)cc2)cc1 | 59 | 8.12 | CI [17]: 13.75 µM |
| CCOC(=O)Cn1c2c(sc1=N)CCCC2 | 27 | – | – |

| Compound | Survival [1] [%] | EC50 [2] [µM] | also measured |
| --- | --- | --- | --- |
| c1ccc2cc(-c3ccc(-c4cn5c6c(sc5n4)CCCC6)cc3)ccc2c1 | 57 | 4.77 | CI [18]: 5.75 µM |
| N=c1sc2c(n1CC(=O)c1ccc(N3CCCC3)cc1)CCCC2 | 77 | 1.31 | CI [19]: 1.82 µM |
| N=c1sc2ccccc2n1Cc1ccccc1 | 20 | – | – |
| N=c1sc2c(n1CC(=O)c1ccc(C(F)(F)F)cc1)CCCC2 | 36 | – | – |
| N=c1sc2c(n1CC(=O)c1ccc(Br)cc1)CCCC2 | 31 | – | – |
| c1ccc(-c2cnc3sc4ccccc4n23)cc1 | 15 | – | – |
| c1cc(N2CCCC2)ccc1-c1cn2c3c(sc2n1)CCCC3 | 50 | > 10 | – |
| N=c1sc2c(n1CC(=O)c1ccccc1Cl)CCCC2 | 65 | 5.72 | CI [20]: 8.01 µM |
| N=c1sc2c(n1CC(=O)c1ccc(-c3ccccc3)cc1)CCCC2 | 65 | 2.29 | CI [21]: 2.98 µM |
| Cc1ccc(C(=O)Cn2c(=N)oc3ccc(Cl)cc32)cc1 | 19 | – | – |
| N=c1sc2c(n1CC(=O)c1ccc(-c3ccc4ccccc4c3)cc1)CCCC2 | 58 | 4.02 | CI [22]: 5.28 µM |
| CSC(=N)NC(=O)c1ccccc1NCC(=O)c1ccc(C)cc1 | 31 | – | – |
| Cc1ccc(C(=O)Cn2ccsc2=N)cc1 | 27 | – | – |
| Cc1ccc(Cn2c(=N)sc3ccccc32)cc1 | 8 | – | – |
| Fc1ccc(-c2cn3c4c(sc3n2)CCCC4)cc1 | 33 | – | – |
| Cc1ccc(-c2cn3c(n2)sc2cc(N)ccc23)cc1 | 27 | – | – |
| N=c1sc2c(n1CC(=O)c1ccc(F)c(F)c1)CCCC2 | 40 | – | – |
| Cc1ccc(C(=O)Cn2c3c(sc2=O)CCCC3)cc1 | 40 | – | – |
| O=C(O)c1ccc(-c2cn3c4c(sc3n2)CCCC4)cc1 | 20 | – | – |
| Oc1ccc(-c2cn3c4c(sc3n2)CCCC4)cc1 | 21 | – | – |
| [N-]=[N+]=Nc1ccc(C(=O)Cn2c3c(sc2=N)CCCC3)cc1 | 56 | 5.68 | CI [23]: 7 µM |
